Rtt109 HAT inh – C. albicans Rtt109 histone acetyltransferase inhibition | Q5AAJ8 | hit rate 0.16% among 330,000 | inhibition, % at 34.9 µM | purified Rtt109/Vps75, ThioGlo CoA-SH fluorescence, 4 h;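 active = inhibition of at least 50% in every replicate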
T cell HTS – T cell immune modulators affecting CD8 T cell-vesicle binding; 2C CD8+ T cell-vesicle binding, flow cytometry; hits give low values; response (vesicle binding), % at 7 µM; hit rate 0.068% among 330,000;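 active = response, share of CD8 T cells binding vesicles, and their 90th percentile fluorescence all below set limits, cut at about 80% in these data, passing the limit was not always enough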;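 also: values below 100% mean blocked vesicle binding to the CD8+ T cells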
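Assay system – 2C mouse CD8+ T cells · Also added – QL9-loaded Drosophila micro-vesicles · Timing – Cell–vesicle co-incubation 1.5 h at 37 °C, staining 20 min on ice · Signal – flow cytometry of vesicle-bound cells · Measure – percent CD8+ FL2 mean versus row control · Controls – Peptide-free naked vesicles (low) and QL9 vesicles with 0.7% DMSO vehicle (high)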
JMJD2C inh – inhibitors of human GASC-1 (JMJD2C) demethylase | inhibition, % at 2.35 µM | AID 2099 | hit rate 0.069% among 330,000 | GST-JMJD2C(1-420) H3K9me3 demethylation, DELFIA europium;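 active = more than half of a compound's replicate wells show inhibition beyond 50%, single wells judged on their own value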;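 also: signal counts dimethyl H3K9 product captured on neutravidin plate; 0% = median of DMSO wells and 100% = 0.3 times that DMSO median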
Target sequence (Q9H3R0 1-420 limits assumed): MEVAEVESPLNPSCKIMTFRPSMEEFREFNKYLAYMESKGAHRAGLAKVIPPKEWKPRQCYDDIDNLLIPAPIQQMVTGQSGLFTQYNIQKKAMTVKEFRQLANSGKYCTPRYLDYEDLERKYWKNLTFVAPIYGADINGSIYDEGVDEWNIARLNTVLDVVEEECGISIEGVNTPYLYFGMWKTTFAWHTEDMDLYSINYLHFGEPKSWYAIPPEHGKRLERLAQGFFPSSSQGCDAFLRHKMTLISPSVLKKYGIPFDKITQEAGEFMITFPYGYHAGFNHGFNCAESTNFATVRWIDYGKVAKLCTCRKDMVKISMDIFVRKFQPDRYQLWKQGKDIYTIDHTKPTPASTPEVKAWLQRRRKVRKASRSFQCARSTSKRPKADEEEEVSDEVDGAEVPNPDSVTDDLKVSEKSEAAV
NR3A LBD binder – modulates the human NR3A ligand-binding domain. NR3A LBD differential scanning fluorimetry, Tm shift; 0% = protein alone, 100% = glycine-bound protein. Tm shift relative to glycine control, % at 25 µM. hit rate 2.5% among 340,000;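 active = melting temperature shift of at least 10% of the positive control shift, at one fixed dose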
* marks the source's active call; other numbers are inactive results. In the library only some 2.8% were active in any assay of this set; here they are far more common.

What do the screens show for `CC(C)CCNC(=O)C1CCN(S(=O)(=O)c2ccc3c(c2)CC(C)N3C(=O)C2CCC2)CC1` (stereo not given)?
Rtt109 HAT inh: 93.7*; T cell HTS: 222.7; JMJD2C inh: 4.6; NR3A LBD binder: -1.0

How did O=C(O)C1CC=CCC1C(=O)Nc1cccc(Cl)c1 (stereo not given) do in these assays?
Rtt109 HAT inh: 0.6; T cell HTS: 305.0; JMJD2C inh: 5.8; NR3A LBD binder: 11.4*

How did Cc1ccsc1/C=C/C1=Cc2c(sc(NC(=O)CSc3n[nH]c(N)n3)c2C#N)C(C)(C)C1 do in these assays?
Rtt109 HAT inh: 5.5; T cell HTS: 156.4; JMJD2C inh: -5.1; NR3A LBD binder: 10.2*

What do the screens show for `O=C(Nc1cc(S(=O)(=O)Nc2ccccc2Cl)ccc1O)c1cc2c(s1)CCCC2`?
Rtt109 HAT inh: -8.0; T cell HTS: 365.8; JMJD2C inh: 6.0; NR3A LBD binder: 11.9*

What do the screens show for `CSc1ccc(C2NN=C(c3ccccc3)S2)cc1` (stereo not given)?
Rtt109 HAT inh: -8.4; T cell HTS: 651.0; JMJD2C inh: 0.3; NR3A LBD binder: -18.4

Results for Cc1cccc(Nc2nc(-c3ccc(O)c(O)c3)cs2)n1 ?
Rtt109 HAT inh: 6.5; T cell HTS: 329.0; JMJD2C inh: -28.3; NR3A LBD binder: 38.9*

Results for COc1cc2c(cc1OC)[C@@H](NC(=O)CCc1ccccc1)[C@H](O)C2 ?
Rtt109 HAT inh: 10.9; NR3A LBD binder: 1.6

Results for COc1cccc(C(CCc2cc(OC)c(OC)c(OC)c2)NC(C)=O)c1 (stereo not given) ?
Rtt109 HAT inh: -3.8; NR3A LBD binder: 1.8

What do the screens show for `O=C(N/N=C/c1cc2c(cc1Br)OCO2)c1c[nH]c2ccccc12`?
Rtt109 HAT inh: 11.1; T cell HTS: 520.0; JMJD2C inh: 46.7; NR3A LBD binder: 14.9*

How did O=C(O)C(c1ccccc1)C1(O)CCC1 (stereo not given) do in these assays?
Rtt109 HAT inh: 4.3; NR3A LBD binder: 0.6

What do the screens show for `O=C(Nc1ccc(F)cc1)Nc1csc2ccccc12`?
T cell HTS: 357.3; JMJD2C inh: -1.3; NR3A LBD binder: 34.1*

How did Cc1ccc(-c2nc(=S)c3c(n2CCN2CCOCC2)CC(C)(C)OC3)cc1 do in these assays?
Rtt109 HAT inh: -7.9; T cell HTS: 241.8; JMJD2C inh: 7.0; NR3A LBD binder: 3.8

How did Clc1ccccc1Cn1nnc2c(NCCN3CCOCC3)ncnc21 do in these assays?
Rtt109 HAT inh: -2.1; T cell HTS: 447.1; JMJD2C inh: 91.3*; NR3A LBD binder: -0.5

Results for C=CCn1c(Cc2cccs2)nnc1SCC(=O)c1ccc2ccccc2c1 ?
Rtt109 HAT inh: 1.8; T cell HTS: 287.7; JMJD2C inh: 2.1; NR3A LBD binder: 15.7*

How did COCc1cc(C)c(C#N)c(=S)[nH]1 do in these assays?
Rtt109 HAT inh: 79.6*; T cell HTS: 270.9; JMJD2C inh: -1.7; NR3A LBD binder: -8.3

What do the screens show for `COc1cc(OC)cc(-c2c(-c3cccs3)c3cc(-c4ccc5[nH]ccc5c4)ccc3n2C)c1`?
Rtt109 HAT inh: -15.8; T cell HTS: 412.3; JMJD2C inh: -1.1; NR3A LBD binder: 4.5

Results for Fc1cccc(F)c1/C=N/Nc1ccccn1 ?
Rtt109 HAT inh: 28.4; T cell HTS: 443.7; JMJD2C inh: -1.4; NR3A LBD binder: -14.5

How did CCOC(=O)[C@@H](C)N(C(=O)OC(C)(C)C)S(=O)(=O)N(Cc1ccccc1)[C@H](C(=O)OC)C(C)C do in these assays?
Rtt109 HAT inh: -11.7; NR3A LBD binder: -3.4

What do the screens show for `O=S(=O)(c1ccc(NC(=S)Nc2ccc(OC(F)F)cc2)cc1)N1CCOCC1`?
Rtt109 HAT inh: 1.8; T cell HTS: 218.0; JMJD2C inh: 5.3; NR3A LBD binder: 26.1*

What do the screens show for `Cc1cc(C2N=C(N)Nc3nc4ccccc4n32)c(C)n1-c1ccccc1Cl` (stereo not given)?
T cell HTS: 378.0; JMJD2C inh: 3.8; NR3A LBD binder: 12.1*

Results for O=C(NNc1c2ccccc2nc2ccccc12)c1cccc(O)c1 ?
Rtt109 HAT inh: -14.7; T cell HTS: 209.4; JMJD2C inh: 4.6; NR3A LBD binder: -0.9

What do the screens show for `O=c1c2ccccc2nc(-c2ccccc2)n1O`?
Rtt109 HAT inh: -7.3; T cell HTS: 366.0; JMJD2C inh: -21.4; NR3A LBD binder: -0.2

Results for O=C(Nc1cccc(NC(=O)c2ccc(-c3cccc(Br)c3)o2)c1)c1ccco1 ?
Rtt109 HAT inh: -1.2; T cell HTS: 237.9; JMJD2C inh: 5.8; NR3A LBD binder: 12.8*

How did COc1ccc(C(C)C)cc1S(=O)(=O)N1CCC(C(=O)NCC2CCCO2)CC1 (stereo not given) do in these assays?
Rtt109 HAT inh: -3.1; T cell HTS: 146.3; JMJD2C inh: -5.5; NR3A LBD binder: 11.1*

What do the screens show for `Cc1cc(O)c(NC(=S)NC(=O)c2ccc(-c3ccc(Cl)cc3)o2)cc1C`?
Rtt109 HAT inh: -2.4; T cell HTS: 529.9; JMJD2C inh: -14.0; NR3A LBD binder: 30.1*

What do the screens show for `O=C(O)c1cc(N/N=C/c2cccc3ccccc23)ccc1Cl`?
Rtt109 HAT inh: 10.7; T cell HTS: 370.7; JMJD2C inh: 11.0; NR3A LBD binder: -5.0

Results for O=C(N/N=C/c1cc2c(cc1Cl)OCO2)c1cc(-c2ccccc2)n[nH]1 ?
Rtt109 HAT inh: -0.2; T cell HTS: 638.0; JMJD2C inh: 5.3; NR3A LBD binder: 32.4*

What do the screens show for `Fc1cccc(/C=N/Nc2ccccn2)c1`?
Rtt109 HAT inh: 4.4; T cell HTS: 192.3; JMJD2C inh: 2.3; NR3A LBD binder: 12.8*

Results for FC(F)(F)c1cc(CCN2C(=S)NC[C@@H]2Cc2ccccc2)cc(C(F)(F)F)c1 ?
Rtt109 HAT inh: 0.1; JMJD2C inh: -1.8; NR3A LBD binder: 13.2*

Results for COCCN(CC(=O)Nc1cccc(S(=O)(=O)N2CCCC2)c1)Cc1nc2ccccc2c(=O)[nH]1 ?
Rtt109 HAT inh: 3.7; NR3A LBD binder: -2.5

Results for CCOC(=O)c1c(N)sc(C(=O)N(C)C)c1C ?
Rtt109 HAT inh: 4.1; T cell HTS: 304.7; JMJD2C inh: 5.3; NR3A LBD binder: 11.0*

What do the screens show for `O=C(CC1S/C(=N/N=C/c2c[nH]c3ccc(OCc4ccccc4)cc23)NC1=O)Nc1ccccc1` (stereo not given)?
Rtt109 HAT inh: 20.3; T cell HTS: 267.4; JMJD2C inh: 5.8; NR3A LBD binder: 22.9*

How did CC1CCCN(C(=O)CCS(=O)(=O)c2ccc3c(c2)NC(=O)C(C)S3)C1 (stereo not given) do in these assays?
Rtt109 HAT inh: -3.2; T cell HTS: 381.2; JMJD2C inh: 2.1; NR3A LBD binder: 6.6

What do the screens show for `CCCCC(CC)CN1CN(CC(CC)CCCC)CC(C)(N)C1` (stereo not given)?
Rtt109 HAT inh: -3.7; NR3A LBD binder: -0.5

What do the screens show for `CC(Oc1ccccc1F)C(=O)NNC(=O)c1cccc(S(=O)(=O)N2CCN(C)CC2)c1` (stereo not given)?
Rtt109 HAT inh: -11.8; T cell HTS: inactive; JMJD2C inh: 0.7; NR3A LBD binder: -0.2

How did Cc1ccc2nc(N/N=C/c3ccccc3C#N)nc(-c3ccccc3)c2c1 do in these assays?
Rtt109 HAT inh: -0.8; T cell HTS: 282.2; JMJD2C inh: -0.4; NR3A LBD binder: -1.1
